According to PMC3741069 (Biochemistry, 2013):
Where a chain is given by its changes, count along the chain named.

Columns and labels:
Test in all cases: spectral perturbation titration
Assay type in all cases: binding
nitrate reductase (NarB) [1] = molecular target: T1, nitrate reductase (NarB) (Synechococcus elongatus, UniProt P39458, R160Q)
T1 sequence (P39458 15-729 R160Q): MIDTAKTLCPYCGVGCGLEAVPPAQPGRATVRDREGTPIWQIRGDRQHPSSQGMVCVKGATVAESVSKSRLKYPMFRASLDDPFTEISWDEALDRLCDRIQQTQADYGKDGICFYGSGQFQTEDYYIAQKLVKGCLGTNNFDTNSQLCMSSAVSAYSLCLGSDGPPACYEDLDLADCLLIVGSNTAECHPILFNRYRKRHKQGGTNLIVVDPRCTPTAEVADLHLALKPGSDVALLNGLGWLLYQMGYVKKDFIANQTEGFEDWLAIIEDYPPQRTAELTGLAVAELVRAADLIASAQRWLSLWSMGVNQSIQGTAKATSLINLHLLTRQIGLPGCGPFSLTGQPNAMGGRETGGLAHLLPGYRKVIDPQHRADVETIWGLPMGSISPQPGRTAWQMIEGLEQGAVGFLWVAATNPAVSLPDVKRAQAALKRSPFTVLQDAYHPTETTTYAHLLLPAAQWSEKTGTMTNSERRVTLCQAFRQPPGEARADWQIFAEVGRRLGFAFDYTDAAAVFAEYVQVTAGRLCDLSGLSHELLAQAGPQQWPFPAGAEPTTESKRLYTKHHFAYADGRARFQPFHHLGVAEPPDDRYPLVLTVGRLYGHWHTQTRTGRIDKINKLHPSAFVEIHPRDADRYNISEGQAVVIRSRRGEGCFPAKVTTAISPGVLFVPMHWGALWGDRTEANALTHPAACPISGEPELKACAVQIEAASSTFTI
How it was run: (§1)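 Single-residue NarB variants were made by site-directed mutagenesis and expressed and purified as for wild type (His6, Co affinity, DEAE, gel filtration). Complex formation with ferredoxin or nitrate was followed by difference absorbance at variant-specific wavelength pairs chosen for signal:noise. The change at saturating nitrate was taken as 100% complex. Kd came from fitting perturbation magnitude against ligand concentration to a single binding isotherm.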

nitrate reductase (NarB) [2] = molecular target: T2, nitrate reductase (NarB) (Synechococcus elongatus, UniProt P39458)
T2 sequence (P39458 15-729): T1 sequence (P39458 15-729 R160Q) with Q146R
How it was run: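 Recombinant wild-type Synechococcus sp. PCC 7942 NarB had its first 14 residues deleted and a C-terminal His6 tag. It was expressed in E. coli DH5a with 100 μM molybdate and purified by Co affinity, DEAE and gel filtration. Oxidized enzyme was titrated with ferredoxin (read at 420 minus 600 nm) or nitrate (read at 400 minus 470 nm; change at saturating nitrate taken as 100% complex). Kd came from a single binding isotherm fit.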

nitrate reductase (NarB) [3] = molecular target: T3, nitrate reductase (NarB) (Synechococcus elongatus, UniProt P39458, K72Q)
T3 sequence (P39458 15-729 K72Q): T1 sequence (P39458 15-729 R160Q) with K58Q, Q146R
How it was run: as §1

In the case of `O=[N+]([O-])O` [nitrate], the Kd (nitrate reductase (NarB) [1]) is reported as 1.5 ± 0.4 µM, the Kd (nitrate reductase (NarB) [2]) is reported as 1 ± 0.3 µM and the Kd (nitrate reductase (NarB) [3]) is reported as 8 ± 2.3 µM.
